*1 amine or outer side, *2 acyl side, *3 side chain or, on linkers, in order; H or OH if unused. Where a SMILES comes first, the peptide text is derived from it. Bridges are numbered along the chain shown (N, C = ends). [ ]: non-standard residue; d: D form. The star is where a group is joined. Staurosporine = CO[C@@H]1[C@H](N(C)*)C[C@H]2O[C@]1(C)n1c3ccccc3c3c4c(c5c6ccccc6n2c5c31)C(=O)NC4; Suc = O=C(CCC(=O)[*:2])[*:1]; Dap = NC[C@H](N)C(=O)O; βAla = NCCC(=O)O
Legend:
[1] = biological target: Serine/threonine-protein kinase PAK 1 (Homo sapiens) (UniProt Q13153); assay: Binding affinity to human PAK1 at 500 nM by cell-based competition binding assay relative to control in presence of DTT
Serine/threonine-protein kinase PAK 1 (Homo sapiens), sequence (Q13153 whole entry): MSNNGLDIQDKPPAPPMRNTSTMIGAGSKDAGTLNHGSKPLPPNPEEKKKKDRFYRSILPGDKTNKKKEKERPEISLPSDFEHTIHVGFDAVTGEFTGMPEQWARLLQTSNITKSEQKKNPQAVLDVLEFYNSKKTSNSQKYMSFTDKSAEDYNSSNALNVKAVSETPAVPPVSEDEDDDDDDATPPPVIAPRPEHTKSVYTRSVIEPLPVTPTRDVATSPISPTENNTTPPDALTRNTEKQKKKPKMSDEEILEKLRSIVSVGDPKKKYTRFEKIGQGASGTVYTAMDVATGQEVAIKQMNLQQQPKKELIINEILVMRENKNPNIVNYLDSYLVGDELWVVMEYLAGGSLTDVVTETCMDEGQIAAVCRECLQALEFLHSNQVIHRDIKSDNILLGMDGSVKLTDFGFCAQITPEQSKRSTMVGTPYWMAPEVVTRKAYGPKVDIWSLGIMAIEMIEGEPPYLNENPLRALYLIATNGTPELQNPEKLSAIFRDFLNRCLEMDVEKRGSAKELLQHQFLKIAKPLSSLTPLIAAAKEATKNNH

[2] = biological target: Mitogen-activated protein kinase 9 (Homo sapiens) (UniProt P45984); assay: Binding affinity to human JNK2 at 500 nM by cell-based competition binding assay relative to control in presence of DTT
Mitogen-activated protein kinase 9 (Homo sapiens), sequence (P45984 whole entry, looked up): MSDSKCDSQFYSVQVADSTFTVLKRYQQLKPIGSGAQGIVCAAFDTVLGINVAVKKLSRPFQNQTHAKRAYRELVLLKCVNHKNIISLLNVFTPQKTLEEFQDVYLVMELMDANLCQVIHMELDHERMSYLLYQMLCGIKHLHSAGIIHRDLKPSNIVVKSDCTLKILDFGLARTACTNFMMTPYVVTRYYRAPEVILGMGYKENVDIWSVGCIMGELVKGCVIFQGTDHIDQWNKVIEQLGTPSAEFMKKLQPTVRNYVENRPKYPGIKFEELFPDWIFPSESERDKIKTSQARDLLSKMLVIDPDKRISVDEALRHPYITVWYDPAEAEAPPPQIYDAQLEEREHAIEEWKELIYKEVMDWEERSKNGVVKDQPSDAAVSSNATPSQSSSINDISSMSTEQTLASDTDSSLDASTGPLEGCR
Outline: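 Competition binding screen (Ambit) across a panel of 90 kinases, scoring test ligand displacement of each kinase's binding relative to control. The screen ran under reducing conditions with 7.5 mM DTT.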

[3] = biological target: Proto-oncogene tyrosine-protein kinase receptor Ret (Homo sapiens) (UniProt P07949); assay: Binding affinity to human RET at 500 nM by cell-based competition binding assay relative to control in presence of DTT
Proto-oncogene tyrosine-protein kinase receptor Ret (Homo sapiens), sequence (P07949 whole entry): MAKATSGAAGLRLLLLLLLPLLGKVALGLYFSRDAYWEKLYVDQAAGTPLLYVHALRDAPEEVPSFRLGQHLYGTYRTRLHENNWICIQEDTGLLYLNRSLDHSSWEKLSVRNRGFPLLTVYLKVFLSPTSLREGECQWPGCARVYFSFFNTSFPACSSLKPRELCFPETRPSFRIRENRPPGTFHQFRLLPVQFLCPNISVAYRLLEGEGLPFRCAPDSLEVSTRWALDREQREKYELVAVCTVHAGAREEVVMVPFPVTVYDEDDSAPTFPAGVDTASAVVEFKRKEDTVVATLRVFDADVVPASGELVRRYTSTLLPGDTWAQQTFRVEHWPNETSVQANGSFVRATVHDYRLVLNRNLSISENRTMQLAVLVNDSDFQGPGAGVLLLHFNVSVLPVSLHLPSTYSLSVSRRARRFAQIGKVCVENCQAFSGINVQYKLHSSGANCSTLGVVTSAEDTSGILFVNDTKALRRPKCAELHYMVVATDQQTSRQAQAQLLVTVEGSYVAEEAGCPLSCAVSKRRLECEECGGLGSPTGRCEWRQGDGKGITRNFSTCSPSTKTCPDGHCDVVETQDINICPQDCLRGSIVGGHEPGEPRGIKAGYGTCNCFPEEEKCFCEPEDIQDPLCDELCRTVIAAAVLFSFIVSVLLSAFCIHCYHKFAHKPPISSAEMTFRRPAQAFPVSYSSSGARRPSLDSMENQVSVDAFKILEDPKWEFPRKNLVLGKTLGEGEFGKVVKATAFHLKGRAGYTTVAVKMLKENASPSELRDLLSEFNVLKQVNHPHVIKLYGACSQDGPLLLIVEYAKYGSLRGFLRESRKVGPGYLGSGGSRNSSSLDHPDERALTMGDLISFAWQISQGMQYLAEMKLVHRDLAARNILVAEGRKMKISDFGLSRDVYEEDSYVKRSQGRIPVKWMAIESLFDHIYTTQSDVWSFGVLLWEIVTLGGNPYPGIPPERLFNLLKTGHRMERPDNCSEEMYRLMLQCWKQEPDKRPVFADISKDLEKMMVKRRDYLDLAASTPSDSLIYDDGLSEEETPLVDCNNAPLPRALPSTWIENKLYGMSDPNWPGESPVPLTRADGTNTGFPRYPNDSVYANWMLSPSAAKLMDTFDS

[4] = biological target: Tyrosine-protein kinase ABL1 (Homo sapiens) (UniProt P00519); assay: Binding affinity to human ABL1 at 500 nM by cell-based competition binding assay relative to control in presence of DTT
Outline: (§1)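 Kinase binding profiling ran on a commercial (Ambit) competitive binding screen against a panel of 90 kinases. The screen used reducing conditions with 7.5 mM DTT. To withstand the DTT, the bivalent ligand was tested as its amide isostere, with the disulfide replaced. A staurosporine derivative carrying a 3 β-alanine linker was run as the reference compound.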

[5] = biological target: T1, Aurora kinase A (Homo sapiens) (UniProt O14965); assay: Binding affinity to human aurora kinase A at 500 nM by cell-based competition binding assay relative to control in presence of DTT
T1 sequence (whole entry): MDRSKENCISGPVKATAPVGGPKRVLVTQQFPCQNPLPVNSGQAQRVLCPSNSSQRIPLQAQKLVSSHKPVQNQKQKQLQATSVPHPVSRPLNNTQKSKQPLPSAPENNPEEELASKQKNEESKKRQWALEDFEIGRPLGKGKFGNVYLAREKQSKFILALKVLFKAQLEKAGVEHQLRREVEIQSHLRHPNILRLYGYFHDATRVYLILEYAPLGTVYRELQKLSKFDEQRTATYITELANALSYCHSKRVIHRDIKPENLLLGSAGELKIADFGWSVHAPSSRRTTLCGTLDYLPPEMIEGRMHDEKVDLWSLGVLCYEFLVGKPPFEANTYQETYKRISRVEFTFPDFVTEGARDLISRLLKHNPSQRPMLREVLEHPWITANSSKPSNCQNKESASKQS

[6] = biological target: Cyclin-dependent kinase 2 (Homo sapiens) (UniProt P24941); assay: Ratio of compound to staurosporine binding affinity to human CDK2 in presence of DTT
[7] = biological target: T2, 3-phosphoinositide-dependent protein kinase 1 (Homo sapiens) (UniProt O15530); assay: Binding affinity to human PDPK1 at 500 nM by cell-based competition binding assay relative to control in presence of DTT
T2 sequence (whole entry): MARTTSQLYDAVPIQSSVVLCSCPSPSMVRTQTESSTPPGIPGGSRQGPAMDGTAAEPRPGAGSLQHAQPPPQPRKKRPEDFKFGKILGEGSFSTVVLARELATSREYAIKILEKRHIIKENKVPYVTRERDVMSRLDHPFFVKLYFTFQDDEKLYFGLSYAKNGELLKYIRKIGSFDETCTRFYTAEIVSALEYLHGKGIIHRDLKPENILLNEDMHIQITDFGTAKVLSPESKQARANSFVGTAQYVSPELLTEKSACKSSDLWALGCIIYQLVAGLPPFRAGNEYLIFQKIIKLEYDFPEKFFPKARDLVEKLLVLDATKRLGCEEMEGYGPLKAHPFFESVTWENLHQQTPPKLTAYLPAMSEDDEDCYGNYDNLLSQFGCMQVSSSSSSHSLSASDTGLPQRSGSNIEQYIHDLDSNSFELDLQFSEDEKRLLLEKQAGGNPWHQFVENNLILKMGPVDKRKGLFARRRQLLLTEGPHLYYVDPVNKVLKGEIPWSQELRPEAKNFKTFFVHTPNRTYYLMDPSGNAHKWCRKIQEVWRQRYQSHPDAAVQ

[8] = tested on: Serine/threonine-protein kinase B-raf (Homo sapiens), P15056 [V600E]; assay: Binding affinity to human BRAF V600E mutant at 200 nM by cell-based competition binding assay relative to control in presence of DTT; outline: as §1
Serine/threonine-protein kinase B-raf (Homo sapiens), P15056 [V600E], sequence (P15056 whole entry V600E): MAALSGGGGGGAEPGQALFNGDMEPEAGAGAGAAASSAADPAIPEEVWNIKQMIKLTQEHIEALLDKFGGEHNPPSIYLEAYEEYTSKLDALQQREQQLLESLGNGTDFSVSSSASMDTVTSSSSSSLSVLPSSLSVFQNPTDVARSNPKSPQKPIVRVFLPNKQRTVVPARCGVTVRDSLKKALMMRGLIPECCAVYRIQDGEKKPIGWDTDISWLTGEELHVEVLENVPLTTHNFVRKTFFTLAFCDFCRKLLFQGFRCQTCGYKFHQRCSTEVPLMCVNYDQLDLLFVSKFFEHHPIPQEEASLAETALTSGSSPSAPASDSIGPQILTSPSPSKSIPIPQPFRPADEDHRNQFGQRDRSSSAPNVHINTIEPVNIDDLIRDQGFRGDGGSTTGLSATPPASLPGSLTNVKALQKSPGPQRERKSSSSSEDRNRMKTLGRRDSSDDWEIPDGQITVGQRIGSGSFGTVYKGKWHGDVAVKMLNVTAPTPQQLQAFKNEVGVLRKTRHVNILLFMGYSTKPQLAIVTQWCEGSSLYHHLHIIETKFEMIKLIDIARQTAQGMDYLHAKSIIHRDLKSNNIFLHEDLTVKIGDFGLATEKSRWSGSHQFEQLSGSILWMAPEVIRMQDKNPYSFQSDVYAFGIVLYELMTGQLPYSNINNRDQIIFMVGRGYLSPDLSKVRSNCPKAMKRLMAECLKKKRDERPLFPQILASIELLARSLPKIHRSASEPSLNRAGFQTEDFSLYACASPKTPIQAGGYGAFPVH

[9] = biological target: T3, NUAK family SNF1-like kinase 2 (Homo sapiens) (UniProt Q9H093); assay: Binding affinity to human SNARK at 200 nM by cell-based competition binding assay relative to control in presence of DTT
T3 sequence (whole entry): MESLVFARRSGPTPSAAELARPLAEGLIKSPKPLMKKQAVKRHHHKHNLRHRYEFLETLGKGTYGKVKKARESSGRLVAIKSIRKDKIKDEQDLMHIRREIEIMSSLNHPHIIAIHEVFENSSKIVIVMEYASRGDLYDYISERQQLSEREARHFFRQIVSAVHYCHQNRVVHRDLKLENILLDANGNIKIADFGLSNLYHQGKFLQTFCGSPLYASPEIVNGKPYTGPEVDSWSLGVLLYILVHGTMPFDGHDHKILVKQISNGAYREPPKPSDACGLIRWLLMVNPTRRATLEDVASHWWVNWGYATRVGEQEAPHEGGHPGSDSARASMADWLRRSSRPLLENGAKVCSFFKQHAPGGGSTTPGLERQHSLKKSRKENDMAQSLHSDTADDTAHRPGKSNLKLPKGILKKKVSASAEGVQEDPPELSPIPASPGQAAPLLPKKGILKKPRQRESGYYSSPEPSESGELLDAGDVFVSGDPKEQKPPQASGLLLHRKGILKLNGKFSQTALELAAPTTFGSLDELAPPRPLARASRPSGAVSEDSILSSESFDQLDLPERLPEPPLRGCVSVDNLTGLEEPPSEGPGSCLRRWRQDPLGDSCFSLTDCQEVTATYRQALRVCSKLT

[10] = biological target: Serine/threonine-protein kinase PAK 4 (Homo sapiens) (UniProt O96013); assay: Binding affinity to human PAK4 at 200 nM by cell-based competition binding assay relative to control in presence of DTT
[11] = biological target: Serine/threonine-protein kinase 32C (Homo sapiens) (UniProt Q86UX6); assay: Binding affinity to human YANK3 at 200 nM by cell-based competition binding assay relative to control in presence of DTT
Serine/threonine-protein kinase 32C (Homo sapiens), sequence (Q86UX6 whole entry): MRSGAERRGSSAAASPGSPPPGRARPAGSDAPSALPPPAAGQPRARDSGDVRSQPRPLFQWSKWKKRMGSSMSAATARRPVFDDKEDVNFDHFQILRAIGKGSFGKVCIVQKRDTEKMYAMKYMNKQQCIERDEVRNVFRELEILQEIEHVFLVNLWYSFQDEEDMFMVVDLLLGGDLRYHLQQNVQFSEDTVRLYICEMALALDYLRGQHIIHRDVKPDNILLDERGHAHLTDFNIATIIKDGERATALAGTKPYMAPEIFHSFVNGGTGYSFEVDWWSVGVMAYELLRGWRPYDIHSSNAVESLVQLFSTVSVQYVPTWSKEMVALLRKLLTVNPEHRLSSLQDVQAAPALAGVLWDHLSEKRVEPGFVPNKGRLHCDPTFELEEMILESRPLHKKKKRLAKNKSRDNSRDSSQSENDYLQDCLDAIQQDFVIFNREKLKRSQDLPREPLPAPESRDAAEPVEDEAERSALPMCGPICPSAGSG

[12] = biological target: High affinity nerve growth factor receptor (Homo sapiens) (UniProt P04629); assay: Binding affinity to human TRKA at 50 nM by cell-based competition binding assay relative to control in presence of DTT
High affinity nerve growth factor receptor (Homo sapiens), sequence (P04629 33-796 limits assumed): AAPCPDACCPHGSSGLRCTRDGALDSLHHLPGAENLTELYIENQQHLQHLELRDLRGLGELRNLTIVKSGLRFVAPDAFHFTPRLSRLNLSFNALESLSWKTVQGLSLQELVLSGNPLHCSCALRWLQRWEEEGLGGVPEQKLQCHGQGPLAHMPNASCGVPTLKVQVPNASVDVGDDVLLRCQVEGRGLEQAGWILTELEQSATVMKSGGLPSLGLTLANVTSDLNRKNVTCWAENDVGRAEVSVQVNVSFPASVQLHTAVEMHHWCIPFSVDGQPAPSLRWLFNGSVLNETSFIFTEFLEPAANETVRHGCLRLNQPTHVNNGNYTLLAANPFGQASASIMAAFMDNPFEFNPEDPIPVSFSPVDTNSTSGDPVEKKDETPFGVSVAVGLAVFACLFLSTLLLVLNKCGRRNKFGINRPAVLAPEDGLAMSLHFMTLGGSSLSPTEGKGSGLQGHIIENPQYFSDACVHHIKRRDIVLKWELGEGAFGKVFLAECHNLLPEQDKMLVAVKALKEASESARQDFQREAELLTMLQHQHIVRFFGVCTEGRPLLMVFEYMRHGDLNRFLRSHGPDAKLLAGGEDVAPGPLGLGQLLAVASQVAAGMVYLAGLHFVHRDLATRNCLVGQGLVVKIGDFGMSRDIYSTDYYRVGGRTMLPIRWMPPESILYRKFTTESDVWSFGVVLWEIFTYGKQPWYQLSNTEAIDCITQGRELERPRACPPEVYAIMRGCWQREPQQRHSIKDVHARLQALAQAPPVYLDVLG

[13] = biological target: Proto-oncogene tyrosine-protein kinase receptor Ret (Homo sapiens) (UniProt P07949); assay: Binding affinity to human RET at 50 nM by cell-based competition binding assay relative to control in presence of DTT
[14] = biological target: Macrophage colony-stimulating factor 1 receptor (Homo sapiens) (UniProt P07333); assay: Binding affinity to human CSF1R at 50 nM by cell-based competition binding assay relative to control in presence of DTT
Macrophage colony-stimulating factor 1 receptor (Homo sapiens), sequence (P07333 whole entry): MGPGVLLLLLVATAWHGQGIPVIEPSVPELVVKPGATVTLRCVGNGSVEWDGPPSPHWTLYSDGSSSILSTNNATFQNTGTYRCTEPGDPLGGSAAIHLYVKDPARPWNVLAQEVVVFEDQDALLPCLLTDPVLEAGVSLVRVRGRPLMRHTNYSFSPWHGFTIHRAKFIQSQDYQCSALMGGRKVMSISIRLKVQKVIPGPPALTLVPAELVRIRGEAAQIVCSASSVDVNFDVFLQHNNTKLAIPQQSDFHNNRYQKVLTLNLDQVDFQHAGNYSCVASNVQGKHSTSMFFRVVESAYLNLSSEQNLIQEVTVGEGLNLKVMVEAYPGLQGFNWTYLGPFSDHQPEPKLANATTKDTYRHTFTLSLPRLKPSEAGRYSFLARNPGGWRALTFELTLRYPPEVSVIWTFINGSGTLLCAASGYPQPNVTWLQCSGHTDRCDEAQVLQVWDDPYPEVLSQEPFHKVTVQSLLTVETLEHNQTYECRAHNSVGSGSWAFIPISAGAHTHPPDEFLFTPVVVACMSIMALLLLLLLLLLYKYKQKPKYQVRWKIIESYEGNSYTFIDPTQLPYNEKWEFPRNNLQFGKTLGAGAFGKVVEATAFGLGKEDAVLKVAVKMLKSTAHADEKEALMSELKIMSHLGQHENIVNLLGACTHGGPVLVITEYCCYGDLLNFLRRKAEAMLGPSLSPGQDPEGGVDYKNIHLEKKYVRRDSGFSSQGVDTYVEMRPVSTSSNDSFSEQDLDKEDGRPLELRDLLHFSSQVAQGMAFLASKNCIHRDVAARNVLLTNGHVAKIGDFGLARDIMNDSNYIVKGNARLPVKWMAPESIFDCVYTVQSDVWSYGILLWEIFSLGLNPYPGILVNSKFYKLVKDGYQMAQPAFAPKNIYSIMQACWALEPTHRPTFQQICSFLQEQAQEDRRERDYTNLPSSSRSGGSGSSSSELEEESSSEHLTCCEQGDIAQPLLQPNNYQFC
Outline: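 Commercial (Ambit) competitive kinase-binding panel of 90 kinases measured the binding profile. Run under reducing conditions of 7.5 mM DTT. Binding is expressed relative to control.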

CO[C@@H]1[C@H](N(C)C(=O)CCC(=O)NCCC(=O)NCCC(=O)NCCC(N)=O)C[C@H]2O[C@]1(C)n1c3ccccc3c3c4c(c5c6ccccc6n2c5c31)C(=O)NC4
Activity [1]: 4%
Activity [2]: 87%
Activity [3]: 5.6%
Activity [4]: 68%
Activity [5]: 4.2%
Selectivity ratio [6]: 50
Activity [7]: 18%

CO[C@@H]1[C@H](N(C)C(=O)CCC(=O)NCCC(=O)NCCC(=O)NCCC(=O)NCCC(=O)NCCC(=O)NCCC(=O)NCCC(=O)N[C@H]2CSSC[C@@H](C(=O)NCC(N)=O)NC(=O)CNC(=O)[C@H](Cc3ccccc3)NC(=O)[C@H](C(C)C)NC(=O)[C@H](CCCNC(=N)N)NC(=O)[C@H](Cc3ccccc3)NC(=O)[C@H](C(C)C)NC2=O)C[C@H]2O[C@]1(C)n1c3ccccc3c3c4c(c5c6ccccc6n2c5c31)C(=O)NC4 ({Staurosporine-Suc-βAla-βAla-βAla-βAla-βAla-βAla-βAla}-CVFRVFGCG-NH2; disulfide 1-8)
Activity [8]: 100%
Activity [9]: 0.45%
Activity [10]: 40%
Activity [11]: 100%

CO[C@@H]1[C@H](N(C)C(=O)CCC(=O)NCCC(=O)NCCC(=O)NCCC(=O)NCCC(=O)NCCC(=O)NCCC(=O)NCCC(=O)N[C@H]2CNC(=O)C[C@@H](C(N)=O)NC(=O)CNC(=O)[C@H](Cc3ccccc3)NC(=O)[C@H](C(C)C)NC(=O)[C@H](CCCNC(=N)N)NC(=O)[C@H](Cc3ccccc3)NC(=O)[C@H](C(C)C)NC2=O)C[C@H]2O[C@]1(C)n1c3ccccc3c3c4c(c5c6ccccc6n2c5c31)C(=O)NC4 ({Staurosporine-Suc-βAla-βAla-βAla-βAla-βAla-βAla-βAla}-[Dap]VFRVFGD-NH2; lactam 1-8)
Activity [12]: 98%
Activity [13]: 94%
Activity [14]: 83%
